High-throughput results: PubChem, several laboratories
Sampled rows, rich in hits. Any-hit rate of the full collection: about 2.5%.
ABHD5-PLIN5 inh: inhibitors of human ABHD5-perilipin-5 interaction | Q00G26+Q8WTS1 | inhibition, % at 4 µM | 0.78% of 360,000 active | Split G. princeps luciferase complementation, luminescence, 4 h;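 active = inhibition above the mean inhibition across every tested compound plus 3 SD, cut at about 22% in these data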;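 note: 0% = DMSO only wells and the 100% control is not disclosed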
Target sequence (Q00G26 whole entry, looked up): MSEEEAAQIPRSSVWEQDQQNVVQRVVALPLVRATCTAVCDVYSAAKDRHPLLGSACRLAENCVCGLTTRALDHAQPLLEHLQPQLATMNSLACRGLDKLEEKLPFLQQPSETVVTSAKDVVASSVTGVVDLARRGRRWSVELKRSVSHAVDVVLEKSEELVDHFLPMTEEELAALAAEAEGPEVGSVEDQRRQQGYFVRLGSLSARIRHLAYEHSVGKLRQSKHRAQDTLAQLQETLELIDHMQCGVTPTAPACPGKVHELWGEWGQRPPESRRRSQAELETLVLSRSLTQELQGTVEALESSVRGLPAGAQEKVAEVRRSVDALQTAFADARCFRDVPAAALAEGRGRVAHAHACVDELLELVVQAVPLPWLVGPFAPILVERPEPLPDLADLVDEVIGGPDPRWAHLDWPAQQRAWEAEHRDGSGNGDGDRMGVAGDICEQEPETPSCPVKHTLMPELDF
Target sequence (Q8WTS1 whole entry, looked up): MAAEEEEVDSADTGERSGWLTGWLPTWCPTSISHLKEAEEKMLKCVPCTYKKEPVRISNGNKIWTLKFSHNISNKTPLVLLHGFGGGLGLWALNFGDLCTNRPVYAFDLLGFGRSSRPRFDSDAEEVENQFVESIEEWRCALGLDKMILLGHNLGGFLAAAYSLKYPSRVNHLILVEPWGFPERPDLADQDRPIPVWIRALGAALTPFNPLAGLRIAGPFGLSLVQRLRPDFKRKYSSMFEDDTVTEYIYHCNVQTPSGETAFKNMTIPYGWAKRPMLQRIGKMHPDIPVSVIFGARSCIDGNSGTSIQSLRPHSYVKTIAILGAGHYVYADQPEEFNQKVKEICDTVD
Beta2AR agonist: agonists of human beta-2 adrenergic receptor inducing internalization; Am2.2-beta2AR cells, FAP receptor internalization, flow cytometry; response, % (concentration not given with the values); 0.43% of 340,000 active; AID 504454;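 active = response above a set limit, near 3 SD of response in nonfluorescent compounds, cut at about 42% in these data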
SENP1 inh: SENP1 (human) catalytic domain inhibition; Q9P0U3; 0.21% of 360,000 active; inhibition, % at 10 µM; recombinant SENP1 catalytic domain, CyPet-SUMO1-YPet FRET cleavage;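 active = inhibition at least 30% at 10 µM, raw YFP signal under a set limit, fluorescence ratio 0.5 to 1.5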;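 note: 0% = enzyme with DMSO and 100% = no enzyme wells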
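Material: hSENP1 catalytic domain, recombinant; medium: Tris pH 8 with BME, BSA, NP40 and catalase; compound: single concentration of 10 µM compound, 0.5% DMSO final; technique: FRET read of cyan and yellow fluorescence; timing: 50 min enzyme reaction, room temperature, light-protected; reagent: SFCypet-SUMO1-SFYpet substrate at 25 nM; control set: no-enzyme low, enzyme-DMSO high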
GRK2 aptamer HTS: blocks RNA aptamer binding to human GRK2. bead flow cytometry, FAM-aptamer displacement from GRK2. 0.59% of 330,000 active. AID 488847. inhibition of aptamer binding, % at 10 µM;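 active = inhibition of aptamer binding above 40%, roughly 3 SD of noise, on plates passing a quality check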;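 note: median bead fluorescence of bound FAM aptamer so fluorescent compounds give negative values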
NadD inh: blocks S. aureus nicotinate mononucleotide adenylyltransferase. purified NadD enzyme, colorimetric absorbance read-out. inhibition, % at 20 µM. 0.78% of 360,000 active; in the data active = inhibition above about 26%
* marks the source's active call; other numbers are inactive results; · = no result shown; ! = not confirmed by another sample.

SMILES	ABHD5-PLIN5 inh	Beta2AR agonist	SENP1 inh	GRK2 aptamer HTS	NadD inh
O=C1ON=C(c2ccccc2)/C1=C/c1ccco1	18	58*	-12	2	8
Cc1noc(C)c1-c1ccc(C(=O)N2CCN(C)CC2)c2occc12	-5	·	-1	·	-1
Cc1ccc2cc(NC(=O)C3(C)CCN(C)C3)ccc2n1 (centres undefined)	0	·	0	·	4
Cc1ccc(C(=O)Oc2ccc(C(=O)COC(=O)C3CC(=O)N(Cc4ccco4)C3)cc2)cc1 (centres undefined)	8	1	2	10	7
COc1ccc(/C=C2\CN(Cc3ccccc3)C/C(=C\c3ccc(OC)cc3)C2=O)cc1	5	1	-28	3	12
Fc1ccccc1NC(=S)N1CCN(C/C=C/c2ccccc2)CC1	0	56*	1	0	-7
CCOC(=O)C1=C(C)NC(SCC(=O)Nc2nc(C)cs2)=C(C#N)C1c1cccs1 (centres undefined)	·	·	·	51*	·
CC(NC(=O)c1ccccc1SCC(=O)N1CCCC1)c1ccc(F)cc1 (centres undefined)	-4	-13	0	0	-10
COc1cccc(/C=C2/SC(=S)N(CC(=O)NNC(=O)c3ccccc3OC)C2=O)c1	-1	3	-2	0	39*
CCOC(=O)c1sc(N=NC2=C(O)CCCC2=O)c(C(=O)OCC)c1C	-2	6	-4	0	38*
OC1(C#Cc2c(-c3ccsc3)oc3ccc(N4CCOCC4)cc23)CCCCC1	-10	6	-7	6	4
CCC1(CC)NC(=O)N(CC(=O)N2N=C(c3ccc(Cl)cc3)CC2c2ccco2)C1=O (centres undefined)	22*	8	-4	0	4
Cc1ccc(N2C(=O)C3C(c4ccccc4)N4CCCN4C3(C)C2=O)cc1 (centres undefined)	-1	44*	1	1	4
CC1(C)c2cc(Cl)ccc2-n2c1cc(O)c(-c1ccccc1)c2=O	4	-3	-20	0	1
Cc1nc2ccccc2nc1OCc1ccccc1	6	2	1	3	-3
COC(=O)Nc1ccc(S(=O)(=O)N2CCCc3ccccc32)cc1	-1	8	-1	2	-7
CCc1noc(C)c1C(=O)N(C)CC(=O)Nc1cccc(OC)c1	-4	-34	2	0	-4
CCCn1c(SC(C)C(=O)NCC2CCCO2)nc2sc(CC)cc2c1=O (centres undefined)	3	-17	-2	0	-5
O=C1C=CC(=O)c2c(O)c(CO)c(CO)c(O)c21	-12	2	-13	·	77*
Cn1c(O)c(N=NC(=O)c2cc(-c3cccs3)nc3ccccc23)c2ccccc21	1	-9	3	0	45*
CC(C)c1ccc(NC(=O)C2CCN(S(=O)(=O)c3ccc4c(c3)C(C)(C)C(=O)N4C)CC2)cc1	-17	3	3	0	0
C/C(=N\OCc1nc2ccccc2c(=O)n1/N=C/c1cc([N+](=O)[O-])ccc1O)c1ccccc1	-4	18	-29	0	32*
CCN(CC)S(=O)(=O)c1ccc(Cl)c(NC(=S)NC(=O)C2CCCC2)c1	-5	16	5	2	0
CC(NS(=O)(=O)c1ccc(Cl)cc1)C(=O)N1CCOCC1 (centres undefined)	-7	0	0	0	4
COc1ccc(S(=O)(=O)Nc2cc3c4c(c2)CCN4C(=O)CC3)cc1C	-5	0	2	1	-2
SMILES	ABHD5-PLIN5 inh	Beta2AR agonist	SENP1 inh	GRK2 aptamer HTS	NadD inh
CCSc1nnc(SCC(=O)c2c(N)n(C)c(=O)n(C)c2=O)s1	9	0	-1	·	-1
Cc1ccccc1N1CCN(C2=NC(=O)/C(=C/c3cn[nH]c3-c3ccccc3)S2)CC1	9	48*	0	6	41*
C=C(C)C(=O)Nc1ccc2c(c1)OCCOCCOCCO2	5	-6	13	93*	5
Cc1cc(C(F)(F)F)nc(SCC(=O)NC2CCCCC2)n1	2	1	-2	2	-8
CC(C)CC(OC(=O)c1nsc(Cl)c1Cl)C(=O)NC1CCCC1 (centres undefined)	-1	0	1	0	4
O=C(C1=NOC2(C1)C(=O)Nc1ccccc12)N1CCOCC1 (centres undefined)	-4	·	4	·	-4
CCOc1ccccc1N=C1SC(CC(=O)Nc2ccc(OC)cc2OC)C(=O)N1CCC1=CCCCC1 (centres undefined)	-10	67*	1	4	7
CCOc1ccccc1-c1c2cc(O)c(=O)cc-2oc2cc(O)c(O)cc12	27*	-247	-27	·	27
CCC(C)(C)c1ccc(OCCCC[n+]2ccc(C)cc2)c(C(C)(C)CC)c1	·	·	·	0	·
Oc1c(Cl)cc(Cl)cc1/C=N/c1nc(-c2ccc(Cl)cc2)cs1	-7	-4	-24	1	25*
C#CCNC(=O)C[C@@H]1C[C@@]2(C(=O)OCC)CCCC=C2N(Cc2ccccc2)C1=O	2	·	2	·	·
O=c1ccc2c(o1)/C(=C/C=C(Cl)Cl)CCC2	7	53*	-36	1	0
Cc1nnc(NC(=O)CSc2nccn2Cc2ccccc2)s1	3	0	-1	86*	-11
CN1c2ccccc2C(O)=C(C(=S)Nc2ccc(Cl)cc2)S1(=O)=O	-14	5	1	61*	3
CN(C)CCCN(C(=O)COc1ccc(Cl)cc1)c1nc2cc3c(cc2s1)OCO3	23*	7	1	0	-9
CCOC(=O)C1=C(C)N(c2ccc(C)cc2)C(=O)/C1=C\c1cccs1	1	0	2	0	-1
CC(=O)Nc1ccc(C=CC=Cc2cccc([N+](=O)[O-])c2)cc1	22*	3	4	·	-6
COc1ccc(CN(CCNC(=O)CCCCC(=O)NCCN(Cc2ccc(OC)cc2)C(C)C)C(C)C)cc1	-3	2	-2	2	-17
CN(C)/C=N/c1nc(Sc2ccc(C(F)(F)F)cc2[N+](=O)[O-])n[nH]1	-1	-7	1	0	-4
O=C(O)C1Nc2ccc(Br)cc2C2C=CCC12 (centres undefined)	6	3	-32	77*	31*
CCn1c2ccccc2c2cc(NC(=O)C(C)OC(=O)c3ccc(NC(=O)CC#N)cc3)ccc21 (centres undefined)	9	2	-2	0	14
Oc1cccc(C(O)CNCc2ccc(-c3ccccc3)cc2)c1 (centres undefined)	3	28	1	0	-10
COc1ccc(C(=O)/C=C/C(=O)N(CC(=O)NC2CCCCC2)Cc2ccc(F)cc2)c(O)c1	18	123*	3	·	4
Cc1ccc2nc(SCC(=O)O)nc(C)c2c1	22*	0	1	2	6
O=C(N/N=C/c1cc(Cl)cc([N+](=O)[O-])c1O)c1cc(-c2ccccn2)nc2ccccc12	5	10	7	1	32*
